The source made the active and inactive calls. The rule behind the calls is not given here.
Legend:
Mus musculus = assay: Hypoglycemic activity in albino CD-1 mouse assessed as reduction in blood glucose level at 10 mg/kg, po pretreated for 0.5 hrs followed by glucose challenge and measured after 30 to 90 mins by OGTT; format: functional, organism-based
Summary of the method: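 Male CD-1 albino mice, 25–35 g, randomized by weight into groups of 5, fasted 12 h. Compounds mixed with a few drops of Tween 80 or DMSO, dissolved in distilled water, given orally at 10 mg/kg 0.5 h before an oral glucose load (2.5 g/kg). Controls got vehicle only. Blood glucose read by glucometer at 0, 30, 60, 90 min. Mean ± SD, n = 5.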

Dipeptidyl peptidase 4 = Dipeptidyl peptidase 4 (Homo sapiens, UniProt P27487); assay: Inhibition of recombinant human DPP4 using H-Gly-Pro-AMC as substrate measured after 10 mins
Sequence of Dipeptidyl peptidase 4 (P27487 whole entry): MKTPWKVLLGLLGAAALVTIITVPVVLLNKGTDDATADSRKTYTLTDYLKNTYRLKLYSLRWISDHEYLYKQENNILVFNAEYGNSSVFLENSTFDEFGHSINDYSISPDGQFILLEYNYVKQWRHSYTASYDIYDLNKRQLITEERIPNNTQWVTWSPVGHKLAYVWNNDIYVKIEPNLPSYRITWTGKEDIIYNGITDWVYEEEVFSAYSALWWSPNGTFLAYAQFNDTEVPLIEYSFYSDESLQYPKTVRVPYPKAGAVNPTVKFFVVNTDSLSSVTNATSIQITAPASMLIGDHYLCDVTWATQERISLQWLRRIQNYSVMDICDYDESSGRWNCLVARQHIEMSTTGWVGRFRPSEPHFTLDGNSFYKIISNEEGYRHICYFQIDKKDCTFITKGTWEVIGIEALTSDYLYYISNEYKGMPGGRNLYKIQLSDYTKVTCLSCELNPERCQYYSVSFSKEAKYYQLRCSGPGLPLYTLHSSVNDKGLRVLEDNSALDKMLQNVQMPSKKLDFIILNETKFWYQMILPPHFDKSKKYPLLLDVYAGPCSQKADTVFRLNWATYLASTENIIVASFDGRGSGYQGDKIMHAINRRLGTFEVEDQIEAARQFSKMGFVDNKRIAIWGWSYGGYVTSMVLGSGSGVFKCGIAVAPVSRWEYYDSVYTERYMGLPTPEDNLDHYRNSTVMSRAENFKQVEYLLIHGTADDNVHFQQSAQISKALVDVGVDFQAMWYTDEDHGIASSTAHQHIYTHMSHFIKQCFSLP

| Structure (SMILES) | Activity (Mus musculus) | IC50 (Dipeptidyl peptidase 4) |
| --- | --- | --- |
| CC1(C)[C@@H]2CC[C@@]1(C)[C@H](NCC(=O)N1CCC[C@H]1C#N)C2 | Active |  |
| CC1(C)[C@H]2CC[C@]1(C)[C@@H](O)[C@H]2NCC(=O)N1CCC[C@H]1C#N (stereo in doubt) | Active |  |
| N#C[C@@H]1CCCN1C(=O)CN1C[C@H]2C[C@H](C1)c1c(Cl)ccc(=O)n1C2 | inactive | Not Active |
| CC12CCC([C@H](NCC(=O)N3CCC[C@H]3C#N)C1=O)C2(C)C (single isomer, unassigned) | Active |  |
| N#C[C@@H]1CCCN1C(=O)CN1C[C@H]2C[C@H](C1)c1c(Br)cc(Br)c(=O)n1C2 | inactive | Not Active |
| N#C[C@@H]1CCCN1C(=O)CNC12CC3CC(CC(O)(C3)C1)C2 | Active |  |
| N#C[C@@H]1CCCN1C(=O)CN1C[C@H]2C[C@H](C1)c1c(Cl)cc(Cl)c(=O)n1C2 | inactive | Not Active |
| N#C[C@@H]1CCCN1C(=O)CN1C[C@H]2C[C@H](C1)c1ccc([N+](=O)[O-])c(=O)n1C2 | inactive | Not Active |
| CC1(C)[C@H]2CC[C@]1(C)[C@@H](NCC(=O)N1CCC[C@H]1C#N)C2 | Active |  |
| N#C[C@@H]1CCCN1C(=O)CN1C[C@H]2C[C@H](C1)c1cccc(=O)n1C2 | inactive | Not Active |

— ChEMBL document CHEMBL4229489, “Synthesis and evaluation of camphor and cytisine-based cyanopyrrolidines as DPP-IV inhibitors for the treatment of type 2 diabetes mellitus” (Bioorg Med Chem, 2018)
